The source made the active and inactive calls. The rule behind the calls is not given here.
What was measured:
[1] = Drug uptake in lung of SCID mouse xenografted with human HT-29 cells using 177Lu labelled compound at 0.37 MBq/mouse, iv co-treated with D-lysine at 40 mg/kg measured at 24 hrs by gamma counter analysis; type: ADME, organism-based; conditions: in vivo
Outline: (§1)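 Female SCID mice bore s.c. HT-29 xenografts (5 × 10^6 cells in Matrigel, about 80 mm3). D-lysine 40 mg/kg was co-injected i.v. with 10 μCi (0.37 MBq) of purified 177Lu-conjugate. Tissues were harvested at 24 h, weighed and gamma-counted, reported as %ID/g; mean ± SD, n = 5.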

[2] = Drug uptake in stomach of SCID mouse xenografted with human HT-29 cells using 177Lu labelled compound at 0.37 MBq/mouse, iv co-treated with D-lysine at 40 mg/kg measured at 24 hrs by gamma counter analysis; type: ADME, organism-based; conditions: in vivo
Outline: (§2)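 HT-29 s.c. xenografts in female SCID mice. 177Lu conjugate given i.v. by tail vein at 10 μCi (0.37 MBq)/mouse, co-injected with D-lysine 40 mg/kg. Tissues were taken at 24 h, weighed and gamma counted. Uptake expressed as %ID/g (n = 5, mean ± SD); tumor-to-tissue ratios derived from these values.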

[3] = Ratio of drug uptake in SCID mouse xenograted with human HT-29 cells assessed as tumour retention to drug uptake in pancreas of SCID mouse xenografted with human HT-29 cells cotreated with D-lysine at 40 mg/kg measured after 24 hrs using 177Lu labelled compound; type: ADME, organism-based, Tumor/Pancreas; conditions: in vivo
[4] = Drug uptake in bone of SCID mouse xenografted with human HT-29 cells using 177Lu labelled compound at 0.37 MBq/mouse, iv co-treated with D-lysine at 40 mg/kg measured at 24 hrs by gamma counter analysis; type: ADME, organism-based, Bone element; conditions: in vivo; outline: as §1
[5] = Drug uptake in SCID mouse xenografted with human HT-29 cells assessed as tumour retention using 177Lu labelled compound at 0.37 MBq/mouse, iv co-treated with D-lysine at 40 mg/kg measured at 24 hrs by gamma counter analysis; type: ADME, organism-based; conditions: in vivo
Outline: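 Female SCID mice bearing s.c. flank HT-29 xenografts (5 × 10^6 cells in Matrigel, ~80 mm3). Given 10 μCi (0.37 MBq) 177Lu conjugate i.v. by tail vein; groups sacrificed at 4, 24, 72 h. Tissues weighed and gamma-counted as %ID/g, excretion as %ID; n = 5, mean ± SD. Blocking arms: colchicine 1 mg/kg i.p. beforehand, or D-lysine 40 mg/kg co-injected.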

[6] = Drug retention in liver lysates of mouse xenografted with human HT-29 cells assessed as macromolecule associated radioactivity at 29.6 MBq measured after 72 hrs using 177Lu labelled compound by gamma counter analysis relative to control; type: ADME, tissue-based; conditions: in vivo
Outline: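 HT-29 xenograft mice given 800 μCi (29.6 MBq) 177Lu conjugate i.v. and killed at 72 h. Tumor, liver and kidney homogenized in RIPA with protease inhibitor and supernatants run on SDS-PAGE autoradiography. Other supernatant aliquots filtered through 10 kDa MWCO devices to give the % macromolecule-associated radioactivity; n = 3.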

[7] = Drug retention in tumor lysates of mouse xenografted with human HT-29 cells assessed as macromolecule associated radioactivity at 29.6 MBq co-treated with D-lysine measured after 72 hrs using 177Lu labelled compound by gamma counter analysis relative to control; type: ADME, tissue-based, Neoplasm; conditions: in vivo
[8] = Drug uptake in heart of SCID mouse xenografted with human HT-29 cells using 177Lu labelled compound at 0.37 MBq/mouse, iv co-treated with D-lysine at 40 mg/kg measured at 24 hrs by gamma counter analysis; type: ADME, organism-based; conditions: in vivo; outline: as §1
[9] = Drug uptake in spleen of SCID mouse xenografted with human HT-29 cells using 177Lu labelled compound at 0.37 MBq/mouse, iv co-treated with D-lysine at 40 mg/kg measured at 24 hrs by gamma counter analysis; type: ADME, organism-based; conditions: in vivo; outline: as §2
[10] = Drug uptake in spleen of SCID mouse xenografted with human HT-29 cells pretreated for 1 hr with colchicine at 1 mg/kg, ip followed by 177Lu labelled compound at 0.37 MBq/mouse, iv measured at 24 hrs by gamma counter analysis; type: ADME, organism-based; conditions: in vivo
Outline: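 HT-29 xenograft SCID mice pretreated with colchicine 1 mg/kg i.p., then given 177Lu conjugate i.v. at 10 μCi (0.37 MBq)/mouse. Tissues excised at 24 h, weighed and gamma counted for %ID/g (n = 5, mean ± SD).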

[11] = Drug uptake in lung of SCID mouse xenografted with human HT-29 cells pretreated for 1 hr with colchicine at 1 mg/kg, ip followed by 177Lu labelled compound at 0.37 MBq/mouse, iv measured at 24 hrs by gamma counter analysis; type: ADME, organism-based; conditions: in vivo
Outline: (§3)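 HT-29 flank xenografts in female SCID mice (5 × 10^6 cells in Matrigel, about 80 mm3). Colchicine 1 mg/kg was given i.p. before a tail-vein injection of 10 μCi (0.37 MBq) of purified 177Lu-conjugate. Tissues were taken at 24 h, weighed and gamma-counted as %ID/g; mean ± SD, n = 5.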

[12] = Drug localization in endolysosomal compartment of human HT-29 cells assessed as co-localization efficiency at 5 uM incubated for 2 hrs and measured over 24 hrs using natEu labelled compound by lysotracker green staining based confocal microscopic analysis relative to control; type: ADME, subcellular; conditions: ht-29, 5 µM
Outline: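 HT-29 cells (1.25 × 10^5/well) loaded with natEu conjugate (5 μM), washed, then chased in fresh medium up to 24 h. Lysotracker Green (100 nM) applied 2 h before each read; cells fixed and imaged confocally at 405/488 nm. Per-cell mean fluorescence and Lysotracker co-localization quantified.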

[13] = Drug uptake in bone of SCID mouse xenografted with human HT-29 cells pretreated for 1 hr with colchicine at 1 mg/kg, ip followed by 177Lu labelled compound at 0.37 MBq/mouse, iv measured at 24 hrs by gamma counter analysis; type: ADME, organism-based, Bone element; conditions: in vivo; outline: as §3
[14] = target: Procathepsin L (Homo sapiens, UniProt P07711); test: Binding affinity to cathepsin L in human HT-29 cells assessed as intracellular adduct formation at 0.74 MBq incubated for 4 hrs in presence of E-64 using 177Lu labelled compound by SDS-PAGE analysis; type: cell-based; design: dose or concentration left out as unconfirmed
Outline: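 HT-29 cells (1 × 10^6/well) incubated 4 h at 37 °C with 177Lu conjugate (20 μCi, 0.74 MBq) in 1 mL medium, with or without E-64 (10 μM) or NTSR1 peptide N1 (20 μM). Cells washed and refed; at set times cells pooled, RIPA-lysed with protease inhibitor. Lysates heated 85 °C 2 min, run on 16% tris-glycine SDS-PAGE, and phosphor autoradiography taken after 72 h exposure.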

[15] = Ratio of drug uptake in SCID mouse xenograted with human HT-29 cells assessed as tumour retention to drug uptake in liver of SCID mouse xenografted with human HT-29 cells cotreated with D-lysine at 40 mg/kg measured after 24 hrs using 177Lu labelled compound; type: ADME, organism-based, Tumor/Liver; conditions: in vivo
[16] = Drug retention in liver of mouse xenografted with human HT-29 cells assessed as tissue-conjugate adduct formation at 29.6 MBq co-treated with D-lysine at 40 mg/kg measured after 72 hrs using 177Lu labelled compound by SDS-PAGE analysis; type: ADME, organism-based; conditions: in vivo
[17] = Drug retention in kidney lysates of mouse xenografted with human HT-29 cells assessed as macromolecule associated radioactivity at 29.6 MBq co-treated with D-lysine measured after 72 hrs using 177Lu labelled compound by gamma conter analysis relative to control; type: ADME, tissue-based; conditions: in vivo

Procathepsin L, sequence (P07711 114-333 limits assumed): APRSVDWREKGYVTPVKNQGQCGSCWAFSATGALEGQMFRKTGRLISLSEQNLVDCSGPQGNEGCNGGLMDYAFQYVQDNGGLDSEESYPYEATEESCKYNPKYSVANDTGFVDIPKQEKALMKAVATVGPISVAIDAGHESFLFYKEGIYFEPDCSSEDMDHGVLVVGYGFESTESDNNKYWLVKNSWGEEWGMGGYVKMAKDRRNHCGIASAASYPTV

Cc1cc(O)cc(C)c1C[C@H](NC(=O)[C@@H]1CCCN1C(=O)[C@H](CCCNC(=N)N)NC(=O)[C@H](CCCNC(=N)N)N(C)C(=O)[C@@H]1CCCN1C(=O)[C@H](CCCCN)NC(=O)[C@@H](CO)NC(=O)[C@@H](CO)NC(=O)[C@@H](CO)NC(=O)[C@H](Cc1cn(CCNC(=O)[C@H](CCCNC(=N)N)NC(=O)[C@H](CC(C)C)NC(=O)C2OC2C(=O)O)nn1)NC(=O)CN1CCN(CC(=O)O)CCN(CC(=O)O)CCN(CC(=O)O)CC1)C(=O)N[C@H](C(=O)N[C@@H](CC(C)C)C(=O)O)C(C)(C)C (some centres not stated)
Drug uptake [1]: 0.41 % ID/g | Drug uptake [2]: 0.21 % ID/g | Ratio [3]: 75 | Drug uptake [4]: 0.6 % ID/g | Drug uptake [5]: 6 % ID/g | Drug uptake [6]: 80% | Drug uptake [7]: 80% | Drug uptake [8]: 0.14 % ID/g | Drug uptake [9]: 1.1 % ID/g | Drug uptake [10]: 4 % ID/g | Drug uptake [11]: 3.2 % ID/g | Drug uptake [12]: 60% | Drug uptake [13]: 0.36 % ID/g | Activity [14]: Active | Ratio [15]: 9.6 | Drug uptake [16]: Not Active | Drug uptake [17]: 80%
